We go through 24 molecules from ChEMBL document CHEMBL3763156, “Imidazole-based pinanamine derivatives: Discovery of dual inhibitors of the wild-type and drug-resistant mutant of the influenza A virus” (Eur J Med Chem, 2016).

In series [1] the test system is Influenza A virus. In words: Antiviral activity against amantadine-sensitive Influenza A virus A/HK/68 (H3N2) expressing wild type M2 ion channel infected in MDCK cells assessed as protection against virus induced cytopathic effect after 48 hrs by microscopic analysis. Type of series: functional, organism-based, Influenza A virus (A/Hong Kong/1/1968(H3N2)). The method, boiled down:
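MDCK cells were grown 24 h to a confluent monolayer and rinsed twice. They were infected with 100 TCID50 virus for 2 h at 37 °C in 5% CO2, and the inoculum was removed. Serial two-fold compound dilutions in DMEM with 1.5 µg/mL trypsin were added for 48 h at 34 °C in 5% CO2. CPE percentage was scored microscopically. IC50 came from non-linear regression, as the mean of 2–3 determinations.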
On the technique in general: Damage to the host cells serves as the signal in cytopathic effect assays.

Series [2] is described as follows: Cytotoxicity against MDCK cells assessed as cell viability after 48 hrs by MTT assay. Type of series: cell-based, Canis lupus familiaris. To be noted: dog. The method, boiled down:
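Uninfected MDCK cells were exposed to various compound concentrations for 48 h. MTT was added from a 5 mg/mL stock for 4 h at 37 °C, stopped with DMSO, and read at 490 nm. CC50 was calculated by the Reed–Muench method, as the mean of 2–3 determinations.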
(In general: Formazan colour is commonly taken as a measure of viable cells.)

The test system of series [3] is Influenza A virus. In words: Antiviral activity against amantadine-sensitive Influenza A virus A/HK/68 (H3N2) expressing wild type M2 ion channel infected in MDCK cells assessed as cell viability after 48 hrs by MTT assay. Type of series: functional, organism-based, Influenza A virus (A/Hong Kong/1/1968(H3N2)). The method, boiled down: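 Infected MDCK cells were given compound for 48 h, and the CPE-based result was confirmed by MTT viability. MTT was added from a 5 mg/mL stock for 4 h at 37 °C, stopped with DMSO, and read as absorbance at 490 nm. The 50% effective concentration was calculated by the Reed–Muench method, as the mean of 2–3 determinations.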

Series [4] addresses Matrix protein 2 (Influenza A virus (A/Udorn/307/1972(H3N2))) (UniProt P0DOF8). In words: Inhibition of Influenza A virus wild type M2 ion channel expressed in Xenopus oocytes at 100 uM after 2 mins by two-electrode voltage clamp assay. Type of series: cell-based. In a few lines:
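A/M2 channel (S31N for line 7, wild type for line 9) was expressed in Xenopus oocytes and recorded by two-electrode voltage clamp. Compound was applied at 100 µM, and the percentage inhibition of channel current was taken after 2 min. Values are mean ± SD.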

Series [5] shares this target. In words: Inhibition of Influenza A virus wild type M2 ion channel expressed in 293Trex cells at 100 uM after 2 mins by patch clamp assay. Type of series: cell-based. Background: Patch clamp records ionic current or voltage across a cell membrane.
[6] abbreviates: Influenza A virus, MDCK, 48 h, read-out: IC50.

Broadly, the IC50 is the midpoint of a concentration-inhibition curve. What is called CC50 is the concentration at which the toxic effect on the cells reaches its halfway point. A word on the inhibition: it is how much of the control response was suppressed.

For the molecule `CC(C)c1ncc(CN[C@@H]2C[C@@H]3C[C@H]([C@H]2C)C3(C)C)[nH]1`, the IC50 result in the series on Influenza A virus [1] (mdck) is “Not Active”. Besides, the cytotoxic concentration (CC50) at 48 h in series [2] came to 114 µM.
In the same order, the values of `C[C@@H]1[C@H]2C[C@@H](C[C@H]1NCc1cnc(C3CCCC3)[nH]1)C2(C)C` are “Not Active” and 37.2 µM.
In the case of `C[C@@H]1[C@H]2C[C@@H](C[C@H]1NCc1cnc(-c3ccccc3)[nH]1)C2(C)C`, the IC50 was 10.7 µM in the series with Influenza A virus [3] and 7.6 µM in the series with Influenza A virus [1] (setting [6]). In series [2], the CC50 at 48 h was determined as 79.9 µM.
Consider `C[C@@H]1[C@H]2C[C@@H](C[C@H]1NCc1cncn1C)C2(C)C`, for which the IC50 in the series with Influenza A virus [1] (setting [6]) came out at 12 µM.
Consider `C[C@@H]1[C@H]2C[C@@H](C[C@H]1NCc1cnc(C3CCCCC3)[nH]1)C2(C)C`, for which, in the series on Influenza A virus [1] (mdck), the IC50 result was “Not Active”. Moreover, the CC50 at 48 h in series [2] was determined as 33.5 µM.
Turning to `CCc1nc(C)c(CN[C@@H]2C[C@@H]3C[C@H]([C@H]2C)C3(C)C)[nH]1`, the IC50 in the series with Influenza A virus [3] is 4.5 µM; with Influenza A virus [1] (setting [6]) it was 4.1 µM. Further, the inhibition in series [4] was found to be 91.7%. The CC50 at 48 h in series [2] came out at 136 µM.
As to `C[C@@H]1[C@H]2C[C@@H](C[C@H]1NCc1[nH]cnc1-c1ccccc1)C2(C)C`, in the series with Influenza A virus [1] (mdck), the concentration for half-maximal inhibition (IC50) result is on record as “Not Active”. Further, in series [2], the CC50 at 48 h was found to be 39.7 µM.
As to `Cc1nc(C2CC2)[nH]c1CN[C@@H]1C[C@@H]2C[C@H]([C@H]1C)C2(C)C`, the IC50 turned out to be 21.2 µM with Influenza A virus [3] and 15.3 µM in the series on Influenza A virus [1] (setting [6]). Further, the CC50 at 48 h in series [2] came out at 74.9 µM.
As for `CCCCc1ncc(CN[C@@H]2C[C@@H]3C[C@H]([C@H]2C)C3(C)C)[nH]1`, the IC50 result with Influenza A virus [1] (mdck) is recorded as “Not Active”. In addition, in series [2], the cytotoxic concentration (CC50) at 48 h was determined as 70.4 µM.
In the case of `CCCc1nc(-c2ccccc2)[nH]c1CN[C@@H]1C[C@@H]2C[C@H]([C@H]1C)C2(C)C`, the IC50 in the series on Influenza A virus [3] was 15.2 µM; with Influenza A virus [1] (setting [6]) it was 13.5 µM. Also, in series [2], the CC50 at 48 h came to 143 µM.
Regarding `CCCc1nc[nH]c1CN[C@@H]1C[C@@H]2C[C@H]([C@H]1C)C2(C)C`, the IC50 in the series on Influenza A virus [3] is 3.3 µM; in the series on Influenza A virus [1] (setting [6]), 2.5 µM. Further, in series [4], the inhibition was 97.9%. Further, the CC50 at 48 h in series [2] was found to be 200 µM.
`Cc1nc(C(C)C)[nH]c1CN[C@@H]1C[C@@H]2C[C@H]([C@H]1C)C2(C)C`: the IC50 entry in the series on Influenza A virus [1] (mdck) is “Not Active”. In addition, the CC50 at 48 h in series [2] was 73.1 µM.
With `C[C@@H]1[C@H]2C[C@@H](C[C@H]1NCc1cnc(C(C)(C)C)[nH]1)C2(C)C`, the IC50 was found to be 12.4 µM in the series on Influenza A virus [3] and 8.8 µM in the series with Influenza A virus [1] (setting [6]). Also, in series [2], the CC50 at 48 h is 107 µM.
For `CCCc1nc(C2CC2)[nH]c1CN[C@@H]1C[C@@H]2C[C@H]([C@H]1C)C2(C)C`, the IC50 in the series on Influenza A virus [3] came to 10.8 µM; with Influenza A virus [1] (setting [6]), 6.9 µM. For the same molecule, the CC50 at 48 h in series [2] came out at 112 µM.
As to `C[C@@H]1[C@H]2C[C@@H](C[C@H]1NCc1[nH]cnc1C(C)(C)C)C2(C)C`, the IC50 was 12.9 µM in the series on Influenza A virus [3] and 8.3 µM with Influenza A virus [1] (setting [6]). Moreover, the half-maximal cytotoxic concentration (CC50) at 48 h in series [2] was found to be 72.3 µM.
For `Cc1nc[nH]c1CN[C@@H]1C[C@@H]2C[C@H]([C@H]1C)C2(C)C`, the IC50 with Influenza A virus [1] (setting [6]) is 3.2 µM. Besides, in series [2], the CC50 at 48 h worked out at 252 µM. For the same molecule, the inhibition in series [5] was 95.8%.
Consider `CC(C)Cc1ncc(CN[C@@H]2C[C@@H]3C[C@H]([C@H]2C)C3(C)C)[nH]1`, for which the IC50 is 15.2 µM in the series with Influenza A virus [3] and 8.7 µM in the series with Influenza A virus [1] (setting [6]). The CC50 at 48 h in series [2] was determined as 74.8 µM.
On to `CCc1ncc(CN[C@@H]2C[C@@H]3C[C@H]([C@H]2C)C3(C)C)[nH]1`, for which the IC50 result in the series on Influenza A virus [1] (mdck) is recorded as “Not Active”. Besides, the CC50 at 48 h in series [2] is 137 µM.
For `C[C@@H]1[C@H]2C[C@@H](C[C@H]1NCc1cnc(C3CC3)[nH]1)C2(C)C`, in that order: “Not Active” and 94.5 µM.
Turning to `Cc1ncc(CN[C@@H]2C[C@@H]3C[C@H]([C@H]2C)C3(C)C)[nH]1`, the half-maximal inhibitory concentration (IC50) result in the series on Influenza A virus [1] (mdck) is listed as “Not Active”. The CC50 at 48 h in series [2] was 202 µM.
On to `CCCc1nc(C(C)C)[nH]c1CN[C@@H]1C[C@@H]2C[C@H]([C@H]1C)C2(C)C`, for which the results for the IC50 in the series with Influenza A virus [3] and in the series on Influenza A virus [1] (setting [6]) were 13.5 µM and 10.2 µM, respectively. In addition, the CC50 at 48 h in series [2] was found to be 156 µM.
In the same order, the values of `C[C@@H]1[C@H]2C[C@@H](C[C@H]1NCc1[nH]cnc1C1CC1)C2(C)C` are 3.8 µM, 3.4 µM and 162 µM.
With `C[C@@H]1[C@H]2C[C@@H](C[C@H]1NCc1cnc(-c3cccs3)[nH]1)C2(C)C`, the half-inhibitory concentration (IC50) result with Influenza A virus [1] (mdck) is “Not Active”. In series [2], the CC50 at 48 h amounted to 75.6 µM.
For the molecule `CCc1nc[nH]c1CN[C@@H]1C[C@@H]2C[C@H]([C@H]1C)C2(C)C`, the IC50 in the series with Influenza A virus [3] amounted to 6.7 µM; with Influenza A virus [1] (setting [6]), 5.8 µM. The CC50 at 48 h in series [2] was determined as 180 µM.
